In ChEMBL document CHEMBL1133754, “Synthesis and antiviral evaluation of halogenated beta-D- and -L-erythrofuranosylbenzimidazoles” (J Med Chem, 2000):

What was measured:
[1] = (§1) Compound was tested for inhibition of KB cell growth in quadruplicate assay; assay type: functional, cell-based; conditions: Homo sapiens
Procedure, shortened: (§2)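 KB cell proliferation over two control population doublings; crystal violet staining with spectrophotometric quantification of eluted dye; quadruplicate assays; IC50 by linear regression of percent inhibition vs log concentration.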

HFF [2] = test: Compound was tested for antiviral activity against Towne strain of HCMV in a plaque reduction assay using HFF cells; assay type: functional, cell-based; conditions: Homo sapiens
[3] = Compound was tested for antiviral activity against Towne strain of HCMV in a yield reduction assay using HFF cells; assay type: functional; conditions: Homo sapiens
Procedure, shortened: (§3)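 HCMV Towne yield reduction in HFF cells, MOI 0.5; progeny titred by end-point dilution and plaque enumeration; IC50 from linear regression of percent inhibition against log drug concentration.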

Human betaherpesvirus 5 [4] = test: Compound was tested for antiviral activity against HCMV in DNA hybridization assay; assay type: functional, organism-based
Procedure, shortened: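 HCMV replication measured by DNA hybridization; IC50 from linear regression of percent inhibition against log drug concentration.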

Human betaherpesvirus 5 [5] = test: Compound was tested for antiviral activity against HCMV in viral cytopathic effect (CPE) assay; assay type: functional, organism-based
Procedure, shortened: (§4)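 HCMV viral cytopathic effect scored microscopically as visible virus effects on cells; IC50 derived by linear regression of percent inhibition vs log drug concentration.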

HFF [6] = test: Compound was tested for antiviral activity against AD169 strain of HCMV in a plaque reduction assay using HFF cells; assay type: functional, cell-based; conditions: Homo sapiens
HFF [7] = test: Compound was tested for antiviral activity against wild-type Towne virus of HCMV in plaque reduction assay using HFF cells; assay type: functional, cell-based; conditions: Homo sapiens
KB = test: as §1; assay type: functional, cell-based; conditions: Homo sapiens; procedure, shortened: as §2
Human alphaherpesvirus 1 = test: Compound was tested for antiviral activity against HSV-1 assayed by ELISA in quadruplicate wells; assay type: functional, organism-based
Procedure, shortened: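 HSV-1 replication measured by ELISA in quadruplicate wells; IC50 from linear regression of percent inhibition against log drug concentration.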

HFF [8] = test: Compound was tested for antiviral activity against wild-type AD169 virus of HCMV in plaque reduction assay using HFF cells; assay type: functional, cell-based; conditions: Homo sapiens
HFF [9] = test: Compound was tested for visual cytotoxicity on HFF cells unaffected by HCMV at the time of plaque enumeration; assay type: functional, cell-based; conditions: Homo sapiens
Procedure, shortened: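 Stationary HFF cells not affected by virus in plaque assay plates inspected microscopically for cytotoxicity at time of plaque enumeration; IC50 by regression of percent inhibition vs log concentration.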

HFF [10] = test: Compound was tested for antiviral activity against 2916 type AD169 virus of HCMV in plaque reduction assay using HFF cells; assay type: functional, cell-based; conditions: Homo sapiens
[11] = Compound was tested for inhibition of MOLT 4 cells.; assay type: functional, cell-based, Homo sapiens
Procedure, shortened: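 Cytotoxicity in MOLT 4 cells (human T-cell lymphocytic leukemia line). IC50 from linear regression of percent inhibition against log drug concentration; >100 µM means IC50 was not reached at the highest concentration tested.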

HFF [12] = test: Compound was tested for antiviral activity against C-4 Towne virus of HCMV in plaque reduction assay using HFF cells; assay type: functional, cell-based; conditions: Homo sapiens
HFF [13] = test: (§5) Compound was tested for antiviral activity against wild-type Towne strain of HCMV in yield reduction assay using HFF cells; assay type: functional, cell-based; conditions: Homo sapiens; procedure, shortened: as §3
HFF [14] = test: (§6) Compound was tested for antiviral activity against C-4 Towne strain of HCMV in yield reduction assay using HFF cells; assay type: functional, cell-based; conditions: Homo sapiens
Human betaherpesvirus 5 [15] = test: Compound was tested for antiviral activity against HCMV in viral cytopathic effect(CPE) assay; assay type: functional, organism-based; procedure, shortened: as §4
HFF [16] = test: (§7) Compound was tested for antiviral activity against wild-type AD169 strain of HCMV in yield reduction assay using HFF cells; assay type: functional; conditions: Homo sapiens
HFF [17] = test: (§8) Compound was tested for antiviral activity against 2916 AD169 strain of HCMV in yield reduction assay using HFF cells; assay type: functional; conditions: Homo sapiens
HFF [18] = test: as §5; assay type: functional; conditions: Homo sapiens; procedure, shortened: as §3
HFF [19] = test: as §6; assay type: functional; conditions: Homo sapiens
HFF [20] = test: as §8; assay type: functional, cell-based; conditions: Homo sapiens
HFF [21] = test: Compound was tested for antiviral activity against AD169 strain of HCMV in a plaque assay using HFF cells; assay type: functional, cell-based; conditions: Homo sapiens
HFF [22] = test: as §7; assay type: functional, cell-based; conditions: Homo sapiens
HFF [23] = test: Compound was tested for antiviral activity against C-4 Towne virus of HCMV in yield reduction assay using HFF cells; assay type: functional, cell-based; conditions: Homo sapiens
HFF [24] = test: Compound was tested for antiviral activity against 2916 strain of HCMV in plaque reduction assay using HFF cells; assay type: functional, cell-based; conditions: Homo sapiens
HFF [25] = test: Compound was tested for antiviral activity against wild-type Towne virus of HCMV in yield reduction assay using HFF cells; assay type: functional, cell-based; conditions: Homo sapiens; procedure, shortened: as §3

OC[C@H]1O[C@@H](n2c(Cl)nc3cc(Cl)c(Cl)cc32)[C@H](O)[C@@H]1O
IC50 [1]: 210000 nM | IC50 (HFF [2]): 2800 nM | IC90 [3]: 1300 nM

CC(C)Nc1nc2c(Cl)c(Cl)c(Cl)cc2n1C1OC[C@H](O)[C@@H]1O (stereo partly drawn)
IC50 (Human betaherpesvirus 5 [4]): 150 nM | IC50 (Human betaherpesvirus 5 [5]): 800 nM

O[C@@H]1COC(n2c(Br)nc3cc(Cl)c(Cl)cc32)[C@@H]1O (stereo partly drawn)
IC50 (Human betaherpesvirus 5 [4]): 230 nM | IC50 (HFF [6]): 40 nM | IC50 (Human betaherpesvirus 5 [5]): 50 nM | IC50 (HFF [7]): 230 nM | IC50 (KB): 50000 nM | IC50 (Human alphaherpesvirus 1): 50000 nM | IC50 (HFF [2]): 240 nM | IC50 (HFF [8]): 30 nM | IC90 [3]: 60 nM | IC50 (HFF [9]): 32000 nM | IC50 (HFF [10]): 30 nM | IC50 [11]: 47000 nM | IC50 (HFF [12]): 12000 nM

Nc1nc2c(ncn2COC(CO)CO)c(=O)[nH]1 [GANCICLOVIR]
IC50 (Human betaherpesvirus 5 [4]): 880 nM | IC50 (HFF [13]): 4500 nM | IC50 (KB): > 100000 nM | IC90 (HFF [14]): 4100 nM | IC50 (Human betaherpesvirus 5 [15]): 2000 nM | IC90 (HFF [16]): 3300 nM | IC90 [3]: 1600 nM | IC50 (HFF [9]): > 100000 nM | IC90 (HFF [17]): 3600 nM

O[C@@H]1C(n2c(NC3CC3)nc3cc(Cl)c(Cl)cc32)OC[C@@H]1O (stereo partly drawn)
IC50 (Human betaherpesvirus 5 [4]): 2000 nM | IC50 (Human betaherpesvirus 5 [5]): 2300 nM | IC50 [11]: 43000 nM

CC(=O)OC1[C@@H](OC(C)=O)CO[C@H]1n1c(Br)nc2cc(Cl)c(Cl)cc21 (stereo partly drawn)
IC50 (Human betaherpesvirus 5 [4]): 210 nM | IC50 (HFF [6]): 50 nM | IC50 (Human betaherpesvirus 5 [5]): 50 nM | IC50 [1]: 60000 nM | IC50 (Human alphaherpesvirus 1): > 100000 nM | IC50 (HFF [2]): 220 nM | IC90 [3]: 50 nM | IC50 (HFF [9]): 59000 nM

CC(C)Nc1nc2cc(Cl)c(Cl)cc2n1C1OC[C@H](O)[C@@H]1O (stereo partly drawn)
IC50 (Human betaherpesvirus 5 [4]): 800 nM | IC50 (Human betaherpesvirus 5 [5]): 2300 nM | IC50 [11]: 15000 nM

O[C@@H]1COC(n2c(NC3CC3)nc3cc(Cl)c(Cl)cc32)[C@@H]1O (stereo partly drawn)
IC50 (Human betaherpesvirus 5 [4]): 260 nM | IC50 (Human betaherpesvirus 5 [5]): 600 nM | IC50 [1]: > 100000 nM | IC90 (HFF [18]): 10000 nM | IC50 (Human alphaherpesvirus 1): > 100000 nM | IC50 (HFF [2]): 19000 nM | IC90 [3]: 6800 nM | IC50 (HFF [9]): > 100000 nM | IC90 (HFF [19]): 5000 nM | IC50 [11]: 132000 nM

CC(=O)OC1[C@@H](OC(C)=O)CO[C@H]1n1c(Cl)nc2cc(Cl)c(Cl)cc21 (stereo partly drawn)
IC50 (Human betaherpesvirus 5 [4]): 330 nM | IC50 (Human betaherpesvirus 5 [5]): 100 nM | IC50 [1]: 45000 nM | IC50 (Human alphaherpesvirus 1): > 100000 nM | IC50 (HFF [2]): 250 nM | IC90 [3]: 100 nM | IC50 (HFF [9]): 41000 nM

O[C@@H]1COC(n2c(Cl)nc3cc(Cl)c(Cl)cc32)[C@@H]1O (stereo partly drawn)
IC50 (Human betaherpesvirus 5 [4]): 100 nM | IC50 (Human betaherpesvirus 5 [5]): 100 nM | IC50 [1]: 60000 nM | IC50 (Human alphaherpesvirus 1): > 100000 nM | IC50 (HFF [2]): 240 nM | IC90 [3]: 120 nM | IC50 (HFF [9]): 32000 nM

O[C@@H]1COC(n2c(Cc3ccccc3S)nc3cc(Cl)c(Cl)cc32)[C@@H]1O (stereo partly drawn)
IC50 (Human betaherpesvirus 5 [4]): > 10000 nM | IC50 (Human betaherpesvirus 5 [5]): > 10000 nM | IC50 (KB): 60000 nM | IC50 (Human alphaherpesvirus 1): 65000 nM | IC50 (HFF [2]): 32000 nM | IC50 (HFF [9]): 32000 nM

CC(C)Nc1nc2c(Br)c(Cl)c(Cl)cc2n1C1OC[C@@H](O)[C@H]1O (stereo partly drawn)
IC50 (Human betaherpesvirus 5 [4]): 160 nM | IC50 (Human betaherpesvirus 5 [5]): 1000 nM | IC50 [11]: 13000 nM

CC(C)Nc1nc2cc(Cl)c(Cl)cc2n1C1O[C@@H](CO)[C@H](O)[C@@H]1O (stereo partly drawn)
IC50 (HFF [20]): > 100000 nM | IC50 (HFF [21]): 450 nM | IC50 (HFF [22]): 330 nM | IC50 (Human betaherpesvirus 5 [4]): 100 nM | IC50 [1]: 65000 nM | IC90 (HFF [18]): 590 nM | IC50 (Human alphaherpesvirus 1): > 100000 nM | IC90 [3]: 600 nM | IC50 (HFF [9]): > 100000 nM | IC90 (HFF [19]): 700 nM

CC(C)Nc1nc2cc(Cl)c(Cl)cc2n1C1OC[C@@H](O)[C@H]1O (stereo partly drawn)
IC50 (Human betaherpesvirus 5 [4]): 420 nM | IC50 (HFF [6]): 1800 nM | IC50 (KB): > 100000 nM | IC50 (Human betaherpesvirus 5 [15]): 800 nM | IC90 (HFF [18]): 6900 nM | IC50 (Human alphaherpesvirus 1): > 100000 nM | IC50 (HFF [2]): 7900 nM | IC90 [3]: 5000 nM | IC50 (HFF [9]): > 100000 nM | IC90 (HFF [19]): 8500 nM | IC50 [11]: 84000 nM

OC[C@H]1O[C@@H](n2c(Br)nc3cc(Cl)c(Cl)cc32)[C@H](O)[C@@H]1O
IC50 (Human betaherpesvirus 5 [4]): 520 nM | IC50 (Human betaherpesvirus 5 [5]): 300 nM | IC50 (HFF [7]): 1700 nM | IC50 (KB): > 100000 nM | IC90 (HFF [23]): 8000 nM | IC50 (Human alphaherpesvirus 1): 130000 nM | IC50 (HFF [2]): 700 nM | IC50 (HFF [8]): 340 nM | IC90 [3]: 200 nM | IC50 (HFF [9]): 118000 nM | IC50 (HFF [24]): 410 nM | IC50 (HFF [25]): 300 nM | IC50 (HFF [12]): 31000 nM
